According to ChEMBL document CHEMBL3588826, “Chimeric derivatives of functionalized amino acids and α-aminoamides: compounds with anticonvulsant activity in seizure models and inhibitory actions on central, peripheral, and cardiac isoforms of voltage-gated sodium channels” (Bioorg Med Chem, 2015):
Active and inactive are the calls of the source. The rule behind the calls is not given here.

Key:
[1] = tested on: Mus musculus; assay: Anticonvulsant activity in ip dosed albino Carworth Farms No. 1 mouse measured at 0.5 hrs by 6Hz (32 mA) psychomotor seizure test; type: functional; conditions: Carworth Farms No. 1, ip
How it was run: (§1)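 Screened under the NIH anticonvulsant program in male albino Carworth Farms No. 1 mice (ip) and male albino Sprague-Dawley rats (ip or oral). Protection tested by maximal electroshock or 6 Hz (32 mA) psychomotor stimulation.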

[2] = Behavioural toxicity in po dosed albino Sprague-Dawley rat measured at 0.5 hrs; type: organism-based; conditions: in vivo
How it was run: (§2)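 Male albino Sprague-Dawley rats were dosed ip or orally. […] Protective index = TD50/ED50, the ED50 taken from maximal electroshock by the same route.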

[3] = species on record: Rattus norvegicus; assay: Frequency-dependent inhibition of voltage-gated sodium channel in rat embryonic cortical neurons assessed as current amplitude at 10 uM measured at holding potential of -80 mV by whole cell patch-clamp electrophysiology
How it was run: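 E19 rat cortical neurons cultured 7–10 days were recorded by whole-cell voltage clamp at room temperature. Compound was at 10 μM versus 0.1% DMSO. A pulse train was applied, and available current was taken as peak current at pulse N divided by peak at pulse 1.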

[4] = Protective index, ratio of TD50 for behavioural toxicity in ip dosed albino Sprague-Dawley rat to ED50 for anticonvulsant activity in ip dosed MES albino Sprague-Dawley rat model; type: organism-based; conditions: in vivo, read-out: Ratio TD50/ED50; how it was run: as §2
[5] = tested on: Rattus norvegicus; assay: Anticonvulsant activity in po dosed albino Sprague-Dawley rat measured at 0.25 - 1 hr by maximal electroshock seizure test; type: functional; how it was run: as §1
[6] = Behavioural toxicity in po dosed albino Sprague-Dawley rat measured at 0.25 - 4 hrs; type: organism-based; conditions: in vivo; how it was run: as §2
[7] = tested on: Mus musculus; assay: Anticonvulsant activity in ip dosed albino Carworth Farms No. 1 mouse measured at 0.25 hrs by maximal electroshock seizure test; type: functional; conditions: Carworth Farms No. 1, ip; how it was run: as §1
[8] = species on record: Rattus norvegicus; assay: Inhibition of voltage-gated sodium channel in rat embryonic cortical neurons assessed as half-maximal voltage for steady state activation at 10 uM by whole cell patch-clamp electrophysiology (reference value: -27.1 +/- 1.3 mV)
How it was run: (§3)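 Rat embryonic day 19 cortical neurons, cultured 7–10 days, were whole-cell voltage-clamped at room temperature with 1–2 MΩ electrodes, with compound at 10 μM and 0.1% DMSO as control. Fast inactivation: 500 ms prepulses, then a test pulse. Activation: conductance G = I/(Vm − Vrev). V1/2 and k came from Boltzmann fits to individual cells, averaged (mean ± SEM), 5–7 cells per condition.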

[9] = Neurotoxicity in ip dosed albino Carworth Farms No. 1 mouse measured at 0.25 hrs by rotarod test; type: toxicity, organism-based; conditions: in vivo
[10] = Protective index, ratio of TD50 for neurotoxicity in ip dosed albino Carworth Farms No. 1 mouse to ED50 for anticonvulsant activity in ip dosed MES albino Carworth Farms No. 1 mouse model; type: toxicity, organism-based; conditions: in vivo, read-out: Ratio TD50/ED50
How it was run: (§4)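 Male albino Carworth Farms No. 1 mice were dosed ip. Protective index = TD50/ED50, the ED50 taken from the ip maximal electroshock test.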

[11] = tested on: Rattus norvegicus; assay: Anticonvulsant activity in ip dosed albino Sprague-Dawley rat measured at 0.25 hrs by maximal electroshock seizure test; type: functional; how it was run: as §1
[12] = Behavioural toxicity in ip dosed albino Sprague-Dawley rat measured at 1 hr; type: organism-based; conditions: in vivo; how it was run: as §2
[13] = tested on: Rattus norvegicus; assay: Anticonvulsant activity in po dosed albino Sprague-Dawley rat measured at 5 hrs by maximal electroshock seizure test; type: functional; how it was run: as §1
[14] = tested on: Mus musculus; assay: Anticonvulsant activity in ip dosed albino Carworth Farms No. 1 mouse measured at 1 hr by maximal electroshock seizure test; type: functional; conditions: Carworth Farms No. 1, ip; how it was run: as §1
[15] = species on record: Rattus norvegicus; assay: Inhibition of voltage-gated sodium channel in rat embryonic cortical neurons assessed as transition of channels to slow-inactivated state at 10 uM measured at -50 mV by whole cell patch-clamp electrophysiology
How it was run: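 E19 rat cortical neurons cultured 7–10 days were recorded by whole-cell voltage clamp at room temperature, with electrodes of 1–2 MΩ. Compound was at 10 μM versus 0.1% DMSO control. Slow inactivation at −50 mV was calculated as 1 minus normalized peak INa, from 5–8 cells per condition.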

[16] = Protective index, ratio of TD50 for behavioural toxicity in po dosed albino Sprague-Dawley rat to ED50 for anticonvulsant activity in po dosed MES albino Sprague-Dawley rat model; type: organism-based; conditions: in vivo, read-out: Ratio TD50/ED50
How it was run: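 Male albino Sprague-Dawley rats were dosed ip or orally. Protective index = TD50/ED50, the ED50 taken from maximal electroshock by the same route.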

[17] = Behavioural toxicity in ip dosed albino Sprague-Dawley rat measured at 0.5 hrs; type: organism-based; conditions: in vivo
[18] = tested on: Mus musculus; assay: Anticonvulsant activity in ip dosed albino Carworth Farms No. 1 mouse measured at 0.5 hrs by maximal electroshock seizure test; type: functional; conditions: Carworth Farms No. 1, ip; how it was run: as §1
[19] = tested on: Rattus norvegicus; assay: Anticonvulsant activity in ip dosed albino Sprague-Dawley rat measured at 0.5 hrs by maximal electroshock seizure test; type: functional
How it was run: (§5)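 Screened under the NIH Anticonvulsant Screening Program in male rodents, with mice and rats dosed ip and rats also dosed po. Maximal electroshock (MES) and 6 Hz (32 mA) psychomotor seizure tests were run.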

[20] = tested on: Rattus norvegicus; assay: Anticonvulsant activity in po dosed albino Sprague-Dawley rat measured at 1 hr by maximal electroshock seizure test; type: functional; how it was run: as §1
[21] = tested on: Mus musculus; assay: Anticonvulsant activity in ip dosed albino Carworth Farms No. 1 mouse measured at 0.25 hrs by 6Hz (32 mA) psychomotor seizure test; type: functional; conditions: Carworth Farms No. 1, ip; how it was run: as §1
[22] = tested on: Rattus norvegicus; assay: Anticonvulsant activity in po dosed albino Sprague-Dawley rat measured at 0.5 - 4 hrs by maximal electroshock seizure test; type: functional; how it was run: as §1
[23] = tested on: Mus musculus; assay: (§6) Neurotoxicity in ip dosed albino Carworth Farms No. 1 mouse measured at 0.5 hrs by rotarod test; type: toxicity, organism-based; conditions: mouse, in vivo, 0.5 h; how it was run: as §4
[24] = species on record: Rattus norvegicus; assay: Effect on steady state fast-inactivation of voltage-gated sodium channel in rat embryonic cortical neurons at 10 uM by whole cell patch-clamp electrophysiology; how it was run: as §3
[25] = tested on: Mus musculus; assay: Anticonvulsant activity in ip dosed albino Carworth Farms No. 1 mouse measured at 0.5 - 2.0 hrs by maximal electroshock seizure test; type: functional; conditions: Carworth Farms No. 1, ip; how it was run: as §1
[26] = as §6; type: toxicity, organism-based; conditions: Carworth Farms No. 1, mouse, in vivo; how it was run: as §4
[27] = species on record: Rattus norvegicus; assay: Inhibition of voltage-gated sodium channel in rat embryonic cortical neurons assessed as decrease in fraction of current available at 10 uM measured at -50 mV by whole cell patch-clamp electrophysiology
How it was run: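 Embryonic cortical neurons were treated with 10 μM compound or 0.1% DMSO, whole-cell voltage clamp at room temperature. Slow inactivation was assessed at −50 mV, with the fraction inactivated taken as 1 minus the normalized INa. Student's t-test; 5–8 cells per condition.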

[28] = species on record: Rattus norvegicus; assay: Effect on steady state activation of voltage-gated sodium channel in rat embryonic cortical neurons at 10 uM by whole cell patch-clamp electrophysiology; how it was run: as §3
[29] = tested on: Rattus norvegicus; assay: Anticonvulsant activity in ip dosed albino Sprague-Dawley rat by maximal electroshock seizure test; type: functional; how it was run: as §5
[30] = Behavioural toxicity in po dosed albino Sprague-Dawley rat; conditions: in vivo
[31] = tested on: Rattus norvegicus; assay: Anticonvulsant activity in po dosed albino Sprague-Dawley rat by maximal electroshock seizure test; type: functional; how it was run: as §5
[32] = tested on: Mus musculus; assay: Anticonvulsant activity in ip dosed albino Carworth Farms No. 1 mouse measured at 0.25-0.5 hrs by 6Hz (32 mA) psychomotor seizure test; type: functional; conditions: Carworth Farms No. 1, ip; how it was run: as §5
[33] = tested on: Rattus norvegicus; assay: Anticonvulsant activity in po dosed albino Sprague-Dawley rat measured at 0.25 - 4.0 hrs by maximal electroshock seizure test; type: functional; how it was run: as §5
[34] = tested on: Mus musculus; assay: Anticonvulsant activity in ip dosed albino Carworth Farms No. 1 mouse by maximal electroshock seizure test; type: functional; conditions: Carworth Farms No. 1, ip; how it was run: as §5
[35] = Behavioural toxicity in ip dosed albino Sprague-Dawley rat measured at 0.25 hrs; type: organism-based; conditions: in vivo; how it was run: as §2
[36] = tested on: Rattus norvegicus; assay: Anticonvulsant activity in po dosed albino Sprague-Dawley rat measured at 0.5 hrs by maximal electroshock seizure test; type: functional; how it was run: as §1

COC[C@@H](NC(C)=O)C(=O)NCc1ccccc1 [LACOSAMIDE]
ED50 [1]: 10 mg/kg
TD50 at 0.5 h [2]: > 500 mg/kg

COC[C@@H](NC(C)=O)C(=O)NCc1ccc(Oc2cccc(OC)c2)cc1
inhibition [3]: inactive
selectivity ratio [4]: 8
ED50 [5]: 30 mg/kg
TD50 [6]: > 30 mg/kg
ED50 [7]: 13 mg/kg
V1/2 [8]: -36.8 mV
ED50 [1]: < 100 mg/kg
TD50 at 0.25 h [9]: 85 mg/kg
selectivity ratio [10]: 6.5
ED50 [11]: 15 mg/kg
TD50 at 1 h [12]: 120 mg/kg

CCC1(c2ccccc2)C(=O)NC(=O)NC1=O [PHENOBARBITAL]
ED50 [13]: 9.1 mg/kg
ED50 [14]: 22 mg/kg

COC[C@@H](NC(C)=O)C(=O)NCc1ccc(Oc2cccc(Cl)c2)cc1
inhibition [3]: inactive
inhibition [15]: Active
selectivity ratio [16]: 18
selectivity ratio [4]: 8.3
TD50 at 0.5 h [17]: 49 mg/kg
ED50 [18]: 9.4 mg/kg
ED50 [19]: 5.9 mg/kg
TD50 at 0.25 h [9]: 47 mg/kg
selectivity ratio [10]: 5
ED50 [20]: 12 mg/kg
TD50 at 0.5 h [2]: 210 mg/kg
ED50 [21]: 20 mg/kg

COC[C@@H](NC(C)=O)C(=O)NCc1ccc(Oc2cccc(C(F)(F)F)c2)cc1
inhibition [3]: inactive
TD50 [6]: > 30 mg/kg
ED50 [22]: < 30 mg/kg
ED50 [18]: 10 mg/kg
V1/2 [8]: -35.6 mV
ED50 [1]: < 100 mg/kg
TD50 [23]: > 100 mg/kg

COC[C@@H](NC(C)=O)C(=O)NCc1ccc(Oc2ccccc2)cc1
inhibition [3]: inactive
Activity [24]: inactive
ED50 [1]: < 30 mg/kg
ED50 [25]: < 30 mg/kg
TD50 at 0.5 h [26]: < 100 mg/kg
inhibition [27]: Active
Activity [28]: inactive

CCCC(CCC)C(=O)O [VALPROIC ACID]
ED50 [7]: 270 mg/kg

O=C1NC(=O)C(c2ccccc2)(c2ccccc2)N1 [PHENYTOIN]
ED50 [29]: 2.4 mg/kg
TD50 [30]: > 1000 mg/kg
ED50 [31]: 28 mg/kg

COC[C@@H](NC(C)=O)C(=O)NCc1ccc(Oc2cccc(F)c2)cc1
inhibition [3]: inactive
TD50 [6]: > 10 mg/kg
ED50 [7]: 5.5 mg/kg
ED50 [32]: 10 mg/kg
selectivity ratio [10]: 4.2
ED50 [33]: < 10 mg/kg

C[C@H](NCc1ccc(OCc2cccc(F)c2)cc1)C(N)=O [SAFINAMIDE]
ED50 [34]: 4.1 mg/kg
ED50 [31]: 12 mg/kg

COC[C@@H](NC(C)=O)C(=O)NCc1ccc(Oc2cccc(C)c2)cc1
inhibition [3]: inactive
selectivity ratio [4]: 12
TD50 [6]: > 30 mg/kg
ED50 [7]: 14 mg/kg
TD50 at 0.25 h [35]: 140 mg/kg
ED50 [36]: < 30 mg/kg
ED50 [1]: 100 mg/kg
TD50 at 0.25 h [9]: 65 mg/kg
selectivity ratio [10]: 4.6
ED50 [11]: 12 mg/kg
